# High-throughput results: PubChem BioAssay, several laboratories
# SMARCA2 act = SMARCA2 (BRM) function activators, primary screen, cell-based, luminescence, high throughput; activation, % at 9.1 µM; hit rate 1% among 370,000; MG213 cells, MMTV-luciferase reporter, dexamethasone, overnight; in the data active = activation above about 7.8%;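 also: 0% = vehicle wells and 100% = reference activator wells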
# SR-BI DiI inh = inhibitors of SR-BI mediated HDL lipid uptake, primary screen, ldlA[mSR-BI] cells, fluorescence, single point. Scavenger receptor class B member 1 (Mus musculus), Q61009. ldlA[mSR-BI] CHO cells, DiI-HDL uptake fluorescence, 3 h. inhibition, % at 12.5 µM. hit rate 0.96% among 320,000. AID 488896, 2010;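 active = mean replicate inhibition of at least 70% and a set share of replicates each scoring 70 or more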;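 also: 0% = median of neutral control wells and 100% = median of positive control wells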
# SR-BI DiI-HDL act = activators of SR-BI mediated DiI-HDL uptake, primary screen, ldlA[mSR-BI] CHO cells, DiI fluorescence. 3 h; 100 = double the neutral-control signal. activation, % at 12.5 µM. hit rate 0.096% among 320,000. AID 504775, 2011;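 active = mean replicate activation of at least 60% and every replicate at or above 60%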;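 also: 0% = median plate neutral-control signal and 100% = twice that signal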
#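 Material: SR-BI-overexpressing, LDLR-lacking CHO cells; schedule: compound exposure 3 h, 37 °C; reagent: DiI-labelled HDL at 10 µg/mL final; technique: bottom-read fluorescence, 550/595 nm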
# Hep lipid drop = inhibitors of hepatocyte lipid droplet formation, primary screen, imaging, high-throughput imaging, BODIPY stain | AML12 mouse hepatocytes, oleate lipid droplets | inhibition, % at 6.5 µM | AID 1656, 2009 | hit rate 0.4% among 240,000;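 active = lipid droplet intensity inhibited by at least 50%, with more than 500 cells counted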
#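 Assay system: AML12 mouse liver cells | Compound: 6.5 µM single-point dosing | Schedule: Overnight exposure | Technique: Fluorescence imaging, 20x objective, two fields per well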
# AHR activator = AHR activators, primary screen, cell-based, luminescence, luciferase reporter, human | activation, % at 5 µM | AHR-responsive luciferase reporter cells | hit rate 2.5% among 320,000; in the data active = activation above about 47%;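 also: 0% = vehicle wells and 100% = reference agonist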
# Target sequence (P35869 whole entry, looked up): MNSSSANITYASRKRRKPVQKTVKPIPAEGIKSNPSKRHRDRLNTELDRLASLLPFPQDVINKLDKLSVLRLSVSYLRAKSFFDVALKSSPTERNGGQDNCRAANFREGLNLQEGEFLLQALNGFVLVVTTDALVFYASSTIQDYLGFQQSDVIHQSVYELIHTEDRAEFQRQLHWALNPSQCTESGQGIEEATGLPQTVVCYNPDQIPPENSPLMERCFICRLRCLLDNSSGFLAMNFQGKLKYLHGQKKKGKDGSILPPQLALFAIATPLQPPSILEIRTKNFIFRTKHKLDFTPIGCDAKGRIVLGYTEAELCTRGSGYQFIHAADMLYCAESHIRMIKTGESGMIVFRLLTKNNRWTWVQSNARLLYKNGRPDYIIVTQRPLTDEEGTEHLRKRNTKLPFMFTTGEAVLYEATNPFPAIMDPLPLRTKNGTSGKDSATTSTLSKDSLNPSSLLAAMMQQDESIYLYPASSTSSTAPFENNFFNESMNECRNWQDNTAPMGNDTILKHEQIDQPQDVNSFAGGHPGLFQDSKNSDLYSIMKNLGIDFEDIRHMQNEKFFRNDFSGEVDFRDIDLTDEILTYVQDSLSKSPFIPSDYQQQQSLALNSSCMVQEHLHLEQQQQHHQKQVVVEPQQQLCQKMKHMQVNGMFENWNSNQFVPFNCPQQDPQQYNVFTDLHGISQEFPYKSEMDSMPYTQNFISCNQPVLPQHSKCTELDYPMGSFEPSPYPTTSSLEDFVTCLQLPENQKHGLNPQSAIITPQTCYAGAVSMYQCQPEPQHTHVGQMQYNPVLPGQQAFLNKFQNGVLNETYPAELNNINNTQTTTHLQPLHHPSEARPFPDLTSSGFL
# Yeast superoxide = reduction of superoxide in aged yeast, primary screen, HTS. S. cerevisiae aged cells, superoxide DHE fluorescence; active compounds read low. superoxide response (% of plate mean), % at 10 µM. hit rate 0.18% among 330,000. AID 2690, 2010;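 active = superoxide response under a set limit, about three screen SD below normal, cut at about 65% in these data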;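 also: yeast aged for seven days with compound at 30 °C before DHE staining; 100% = average MFI of all compound-treated wells on the plate with controls excluded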
# SMARCA2 conf = SMARCA2 (BRM) function activators, confirmation, cell-based, luminescence, triplicate | AID 652260, 2013 | shares compounds with SMARCA2 act | hit rate 30% among 3,500 | activation, % at 9.1 µM | MG213 cells, MMTV-luciferase with dexamethasone, overnight; MG213 cells expressing E1A, Rb sequestered; DMSO wells 0%, reference activator 100%;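 active = activation above its plate's cutoff, the mean activation of tested wells plus 3 SD, cut at about 7.9% in these data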
# GAL4-VP16 Luc = GAL4-VP16 luciferase reporter activation, counter-screen for SMARCA2 (BRM) activator project, cell-based, pG5luc, luminescence, high throughput; shares compounds with SMARCA2 act; HEK293 GAL4-VP16 pG5luc reporter; scaled: DMSO wells 0%, SAHA wells 100%; activation, % at 9.1 µM; hit rate 41% among 3,500; AID 686939, 2013;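 active = activation above the solvent-only control well mean plus 3 SD, averaged across control plates, cut at about 5.2% in these data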
# Numbers without * were called inactive; nt = no result given. Only some compounds are listed: those with a hit (about 4.3% of all), similar ones and a draw of the others.
SMILES,SMARCA2 act,SR-BI DiI inh,SR-BI DiI-HDL act,Hep lipid drop,AHR activator,Yeast superoxide,SMARCA2 conf,GAL4-VP16 Luc
CN1CCN(c2ccc(-c3cccc(NC(=O)COc4ccc(Cl)cc4)c3)nn2)CC1,3,41,-41,nt,2,98,nt,nt
CCCCN(C)C(=O)CSc1nnc(-c2cc(OC)c(OC)c(OC)c2)o1,6,nt,nt,nt,nt,nt,nt,nt
COc1ccc2sc3cccc(NCCN(C)C)c3c(=O)c2c1,29*,nt,nt,nt,nt,nt,40*,4
O=C(Nc1ccccc1-c1nc2ccccc2[nH]1)c1ccc(S(=O)(=O)N2CCCCC2)cc1,-2,6,-6,nt,nt,nt,nt,nt
Brc1cc2c(cc1C1Nc3ccccc3C3C=CCC31)OCO2 (stereo unspecified),2,55,-55,-7,0,108,nt,nt
Cn1cnc([N+](=O)[O-])c1S(=O)(=O)Oc1ccccc1,20*,-5,5,nt,nt,nt,-14,6.3*
COc1ccc(S[C@]2(C(=O)N3CCOCC3)CC(=O)N[C@@H]2c2ccc(OC)cc2)cc1,-1,nt,nt,nt,nt,nt,nt,nt
COc1ccc(/C=N\Nc2ccc([N+](=O)[O-])cc2[N+](=O)[O-])c(C(=O)O)c1OC,0,nt,nt,-6,5,98,nt,nt
Cc1nc(NC2CCCC2)c2nnn(Cc3ccccc3)c2n1,7,nt,nt,nt,nt,nt,nt,nt
N#Cc1cccnc1N1CCN(C(=O)c2cccc3c2C(=O)c2ccc(Cl)cc2S3(=O)=O)CC1,14*,16,-16,nt,10,100,14*,3
O=S1(=O)c2ccc(N3CCC[C@@H]3CO)cc2O[C@H]2CCN1C2,-1,nt,nt,nt,nt,nt,nt,nt
Cc1cccc(NC(=O)/C(C#N)=C/c2ccccc2Cl)n1,-3,25,-25,7,12,97,nt,nt
C[C@H](NS(=O)(=O)c1ccc2c(c1)OCCCO2)C(=O)N1CCN(Cc2ccc(C#N)cc2)CC1,8.8*,-20,20,nt,-1,91,-4,1
O=C(NC(=S)Nc1ccc(Br)cn1)c1cncc(Br)c1,3,-12,12,nt,3,114,nt,nt
Cc1cc(OCC(=O)NC(C)C)cc(C)c1Cl,11*,17,-17,-1,14,99,-5,-1
CCOC(=O)C1CCN(C(=O)c2cc3c(ccc4ccccc43)o2)CC1,9.0*,-12,12,-9,11,117,11*,7.3*
Cc1ccc(/C=C/C(=O)Nc2nccs2)o1,11*,0,0,6,29,72,8.4*,10*
CC(=O)O[C@@H]1CCC[C@@]2(C(=O)Nc3ccccc32)[C@H]1NC(=O)C(C)C,-1,nt,nt,nt,nt,nt,nt,nt
CCc1ccc2cc3c(cc2n1)C(=O)c1ccccc1-3,8.6*,nt,nt,nt,nt,nt,12*,13*
O=C1c2ccccc2C(=O)N1c1ccc(Cl)cn1,8.1*,-29,29,5,-1,102,3,0
CC(NCc1ccco1)C(=O)N1CCOCC1 (stereo unspecified),-3,nt,nt,nt,nt,nt,nt,nt
Cc1ccc(CNC(=O)C2=NNC(=O)CC2)cc1,12*,-5,5,-3,1,111,4,7.9*
CC(=O)N1c2ccc(S(=O)(=O)N3CCC(C(=O)NCc4ccc(C)cc4)CC3)cc2CC1C (stereo unspecified),11*,-24,24,-6,3,104,-2,1
CCOC(=O)N1C(=O)C[C@](Sc2ccc(OC)cc2)(C(=O)N2CCN(c3ncccn3)CC2)[C@H]1c1ccc(OC)cc1,-3,nt,nt,nt,nt,nt,nt,nt
O=C(NCCc1c[nH]c2ccccc12)OCc1cn(-c2cccc(C(F)(F)F)c2)nn1,-4,nt,nt,nt,nt,nt,nt,nt
SMILES,SMARCA2 act,SR-BI DiI inh,SR-BI DiI-HDL act,Hep lipid drop,AHR activator,Yeast superoxide,SMARCA2 conf,GAL4-VP16 Luc
CN1CCN(C(=S)NC(=O)/C=C/c2ccccc2)CC1,8.3*,-3,3,-3,1,86,1,1
COc1cc(C(=O)N2CC(=O)Nc3ccccc32)cc(OC)c1OC,9.2*,nt,nt,nt,nt,nt,0,0
O=C1C2C3C=CC(C4CC34)C2C(=O)N1/N=C/c1ccc([N+](=O)[O-])o1 (stereo unspecified),9.3*,8,-8,3,0,115,10*,2
CC(C)NC(=O)N[C@@H]1C[C@@H]2O[C@@H](CO)CC[C@@H]2O[C@@H]1CCc1ccc(-c2ccc(F)cc2)cc1,-4,nt,nt,nt,nt,nt,nt,nt
COC(=O)C1C(=O)c2c([nH]c(C(=O)OC3CCCC3)c2C)CC1C (stereo unspecified),8.2*,19,-19,14,19,104,7,8.4*
O=C(COn1nnc2ccccc21)NCC1CCCCC1,8.8*,-36,36,-4,12,114,6,4
O=C(CCn1c(=O)sc2ccccc21)Nc1nccs1,8.3*,-3,3,8,7,86,4,7.7*
CSc1nc(SCCN(C)C)c2c3c(sc2n1)COC(C)(C)C3,8.1*,9,-9,3,4,94,5,1
O=c1c(C=NCc2cccnc2)c(C(F)(F)F)[nH]n1-c1nc2ccccc2s1,12*,-4,4,-8,-1,109,11*,7.5*
O=S1(=O)c2ccc(N3CCN(Cc4ccccc4F)CC3)cc2Oc2ccccc2CN1Cc1cn(Cc2ccc(C(F)(F)F)cc2)nn1,-2,nt,nt,nt,nt,nt,nt,nt
CC(=O)c1ccc(NCCCN2CCC(C(O)(c3ccccc3)c3ccccc3)CC2)cc1,9.6*,nt,nt,nt,nt,nt,1,1
C[C@@H]1CCCCO[C@H](CN(C)C(=O)C2CCCCC2)[C@@H](C)CN([C@H](C)CO)C(=O)c2cc(NS(=O)(=O)c3cccs3)ccc2O1,-3,nt,nt,nt,nt,nt,nt,nt
C=CCNC(=O)CN(C(=O)Cc1cccc(OC(F)(F)F)c1)c1cccc(Br)c1,0,nt,nt,nt,nt,nt,nt,nt
O=C(N[C@H]1C[C@@H]2O[C@H](CO)CC[C@@H]2O[C@@H]1CCc1ccc(-c2cccnc2)cc1)c1cccc(F)c1,-1,nt,nt,nt,nt,nt,nt,nt
COc1ccc(CNS(=O)(=O)/C=C/c2ccc(OC)cc2CNC(=O)OC(C)(C)C)cc1,3,nt,nt,nt,nt,nt,nt,nt
CC(C)c1[nH]nc2c1C(c1ccc(F)cc1)N(Cc1ccccc1)C2=O (stereo unspecified),-5,nt,nt,nt,nt,nt,nt,nt
CCSC1=C(C#N)C(c2cccs2)C(C(=O)OC)=C(C)N1 (stereo unspecified),-1,-2,2,nt,2,88,nt,nt
